Sampled rows, rich in hits. Any-hit rate of the full collection: about 3.5%.
RGS4 inh – human RGS4 inhibition. 310,000 compounds, 0.45% hits. AID 463165. HEK293 M3R/RGS4 inducible, Fluo-4 calcium flux; stronger effect = higher value; triggered by carbachol at its EC20. B-score at 10 µM;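 active means B-score, a plate-corrected calcium signal, over three deviations above library mean, with baseline fluorescence within five deviations of library mean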;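 further: RGS4 expression induced by doxycycline in cells with stable M3 receptor; B-score is computed from the integrated fluorescence ratio over baseline after carbachol; higher B-score means a larger calcium signal and so more RGS4 inhibition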
Target sequence (P49798 whole entry, looked up): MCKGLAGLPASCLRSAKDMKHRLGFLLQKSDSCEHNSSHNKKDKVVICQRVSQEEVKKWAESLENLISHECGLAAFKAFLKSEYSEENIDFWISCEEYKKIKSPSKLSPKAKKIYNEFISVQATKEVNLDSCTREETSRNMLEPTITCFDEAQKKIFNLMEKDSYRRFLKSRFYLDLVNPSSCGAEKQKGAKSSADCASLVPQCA
MrgX1 antagonist – human MrgX1 receptor antagonism, primary screen. B-score at 10 µM. AID 588676. MRGX1-HEK293 calcium flux, Fluo-4, BAM8-22 antagonism; stronger effect = lower value. 310,000 compounds, 1.3% hits;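 active means calcium-response B-score plate-corrected more than 3 library SD below zero, starting fluorescence within 5 deviations, no agonist response on first addition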;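 further: peak minus trough fluorescence over baseline after final BAM8-22 challenge near maximal dose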
Target sequence (Q96LB2 whole entry, looked up): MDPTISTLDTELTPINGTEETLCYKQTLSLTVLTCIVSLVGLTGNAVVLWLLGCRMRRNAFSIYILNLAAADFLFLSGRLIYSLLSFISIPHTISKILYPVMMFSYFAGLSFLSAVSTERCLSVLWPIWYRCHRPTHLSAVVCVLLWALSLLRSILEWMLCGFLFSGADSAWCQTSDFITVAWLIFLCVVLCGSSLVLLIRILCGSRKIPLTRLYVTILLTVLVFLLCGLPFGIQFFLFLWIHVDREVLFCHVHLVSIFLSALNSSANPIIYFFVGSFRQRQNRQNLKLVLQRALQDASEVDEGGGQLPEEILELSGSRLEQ
MrgX1 agonist – human MrgX1 receptor agonism, primary screen | 310,000 compounds, 0.44% hits | Q96LB2 | B-score at 10 µM | AID 588627 | MrgX1-HEK293 cells, Fluo-4 calcium fluorescence, agonist mode; stronger effect = higher value;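 active means calcium response B-score plate-corrected fluorescence ratio at least 3 library SD, with starting fluorescence B-score inside 5 SD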
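Assay system: MrgX1-expressing HEK293 cells / Amount: fifteen thousand cells per well / Doses: test compound in the initial addition of three / Timing: cells plated overnight, dye loaded 0.5 h 37 °C, 0.5 h room temperature / Technique: kinetic calcium dye fluorescence, Fluo-4 NW / Control set: positive and negative controls per plate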
MrgX1 allo act – allosterically activates human MrgX1 receptor signaling; Q96LB2; MrgX1-HEK293, Fluo-4 calcium flux, FDSS; stronger effect = higher value; B-score at 10 µM; 310,000 compounds, 0.63% hits; AID 588675;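 active means plate-corrected calcium response at least 3 library SD above typical, normal starting fluorescence, not activating the receptor alone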;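 further: compound read alongside a low EC10 to EC30 dose of BAM8-22 agonist; peak minus trough fluorescence over baseline measured at the second addition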
RGS4 pot – potentiators or activators of RGS4; HEK293 M3R/inducible RGS4, carbachol calcium flux Fluo4; stronger effect = lower value; B-score at 10 µM; 310,000 compounds, 0.92% hits; AID 463111;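 active means B-score of the integrated calcium signal more than 4 SD below the library mean, with starting fluorescence not abnormally high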;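 further: negative B-score means reduced calcium response which marks RGS4 activation or potentiation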
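test system = HEK293 cells with stable M3R and inducible RGS4 | schedule = recording 10 s baseline at 1 Hz, 100 s post-agonist | technique = Fluo4-AM (2 µM) calcium-flux fluorescence, kinetic read | measure = Agonist-evoked peak-minus-minimum fluorescence over baseline, integrated ratio, B score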
MrgX1 antag conf – human MrgX1 receptor antagonism, re-confirmation screen; 2,300 compounds, 19% hits; remaining BAM8-22 calcium response % of control (stronger effect = lower value), % at 10 µM; MrgX1-HEK293, BAM8-22 calcium flux, Fluo-4; stronger effect = lower value; shares compounds with MrgX1 antagonist;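 active means remaining agonist calcium response no higher than 100% minus 3 SD of agonist-only control wells, with starting fluorescence near control levels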;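 further: agonist BAM8-22 given at a near maximal EC90 to ECmax level; peak minus minimum fluorescence divided by baseline after agonist addition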
HEK293 Ca flux – MrgX1 antagonist counter-screen hit in parental HEK293 cells; shares compounds with MrgX1 antagonist; Fluo-4 calcium fluorescence, FDSS; fluorescence ratio F(max-min)/F0 at 10 µM; 4,000 compounds, 2% hits;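 active means duplicate-averaged calcium fluorescence ratio at least three times the standard deviation of buffer wells, a nonspecific response in parental cells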
HEK293 Ca counter – MrgX1 allosteric activator counter-screen hit in parental HEK293 cells; shares compounds with MrgX1 antagonist; parental HEK293 calcium flux, Fluo-4 fluorescence ratio; stronger effect = higher value; fluorescence ratio F(max-min)/F0 at 10 µM; 4,000 compounds, 0.4% hits;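 active means calcium fluorescence ratio, averaged over duplicates, at least 3 SD of the buffer-well ratio, meaning a nonspecific response in receptor-free cells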;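 further: untransfected parental HEK293 lacking MrgX1 used as counterscreen for MrgX1 allosteric activators; fluorescence change taken during the second addition on a kinetic imager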
HEK293 Ca cntr2 – MrgX1 activator counter-screen hit in parental HEK293 cells; fluorescence ratio F(max-min)/F0 at 10 µM; Fluo-4 calcium fluorescence (FDSS); stronger effect = higher value; shares compounds with MrgX1 antagonist; 4,000 compounds, 8.7% hits;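 active means calcium fluorescence ratio at least three times the spread of buffer wells, meaning a non-specific response in parental cells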
Starred values were filed as active, the others as inactive; i = inactive; · = no result given.

SMILES	RGS4 inh	MrgX1 antagonist	MrgX1 agonist	MrgX1 allo act	RGS4 pot	MrgX1 antag conf	HEK293 Ca flux	HEK293 Ca counter	HEK293 Ca cntr2
O=C1C2CC=CCC2C(=O)N1c1cccc(OS(=O)(=O)c2ccc3ccccc3c2)c1 (centres undefined)	i	i	i	i	i	·	·	·	·
COc1ccc(S(=O)(=O)NCC(c2ccco2)N2CCc3ccccc32)cc1 (centres undefined)	i	i	i	i	i	·	·	·	·
CC(C)(C)n1nnnc1C(c1cc2cc3c(cc2[nH]c1=O)OCO3)N1CCN(c2ccccc2)CC1 (centres undefined)	i	-7*	i	i	i	i	i	i	i
Cc1ccc(-c2nnc(CSc3nnc(C)s3)o2)cc1	i	-5.9*	i	i	i	i	i	i	i
COC(=O)/C=c1/s/c(=C(/C#N)C(=O)N2CCCCC2)n(-c2ccccc2)c1=O	i	i	i	i	i	·	·	·	·
O=C(NCc1ccccc1)C(=O)NCC1CCCN1S(=O)(=O)c1cccs1 (centres undefined)	i	-16*	i	i	i	i	i	i	i
O=C(/C=C/c1ccc2ccccc2n1)N1CCN(S(=O)(=O)c2ccc(F)cc2)CC1	i	i	i	i	i	·	·	·	·
CC1CCC2(CC1)NC(=O)N(CC(=O)Nc1ccc(N3CCOCC3)cc1)C2=O (centres undefined)	i	-4.7*	i	i	i	84%*	i	i	i
CC(=O)N1c2ccc(S(=O)(=O)N3CCC(C(=O)N4CCCC(C)C4)CC3)cc2CC1C (centres undefined)	i	i	i	i	i	·	·	·	·
COc1ccc2c(c1OC)C(=O)OC2Nc1ccccc1S(=O)(=O)C(F)F (centres undefined)	i	-4.7*	i	i	i	i	i	i	i
Nc1nnc(SCc2cc3c(cc2Cl)OCO3)s1	i	-6.3*	i	i	i	i	i	i	i
c1ccc(CN2CCN(c3cnc4ccccc4n3)CC2)cc1	i	-8.8*	i	i	i	i	i	i	i
CN(C)CCCNS(=O)(=O)c1ccc(N2CCC(c3ccc(Cl)cc3)=N2)cc1	i	-14*	i	i	i	60%*	i	i	i
CC1(C)C(=O)Nc2ccccc2N1C(=O)COC(=O)COc1ccc(C#N)cc1	i	i	i	i	i	·	·	·	·
Cc1csc(SCC(=O)N2CCCC2)n1	i	i	i	i	i	·	·	·	·
O=C(CCc1nnc(C2CCCCC2)o1)N1CCN(C2CCCCC2)CC1	i	i	i	i	i	·	·	·	·
Cc1ccc2c(c1)[C@H]1[C@H](CO2)[C@H](c2ccccc2)[C@]2(C)C(=O)Nc3cc(Cl)ccc3C(=O)N12	·	i	i	i	·	·	·	·	·
Cc1cccc(-n2c(-c3ccoc3C)n[nH]c2=S)c1	i	i	i	i	i	·	·	·	·
COc1ccc(CNC(=S)Nc2ccccc2)cc1Cl	i	i	i	i	i	·	·	·	·
COc1cc2c(cc1OC)-c1cc(Nc3cccc(F)c3)nc(=O)n1CC2	i	·	·	·	i	·	·	·	·
c1ccc2c(c1)CC(N1CCCCC1)c1ccccc1S2 (centres undefined)	i	i	i	i	i	·	·	·	·
CCOC(=O)C1(Cc2ccccc2)CCCN(CCO)C1 (centres undefined)	i	-5*	i	i	i	i	i	i	i
O=C(Nc1nnc(-c2ccncc2)o1)c1cccc(N2C(=O)CCC2=O)c1	i	i	i	i	i	·	·	·	·

Screening results as filed in PubChem BioAssay.
